Experimental data taken from ChEMBL document CHEMBL1649522, “Effect of rifampin, a potent inducer of drug-metabolizing enzymes, on the pharmacokinetics of raltegravir” (Antimicrob Agents Chemother, 2009).

Experiments:
Type in all cases: ADME, organism-based
[1] = AUC(0 to 12 hrs) in healthy human at […], po BID for 14 days in presence of […], po rifampin; parameters: time < 12 hr, route oral; settings: plasma
Method in brief: (§1)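 Same subjects given raltegravir 800 mg orally every 12 h plus rifampin 600 mg orally once daily for 14 days. A light meal was taken 2 h before the day 14 morning dose. Plasma sampled 0–12 h postdose and assayed by HPLC-MS/MS. AUC0-12 by linear-up/log-down trapezoidal rule. Cmax, Tmax and C12 read directly.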

[2] = AUC(0 to 12 hrs) in healthy human at […], po BID for 4 days; parameters: time < 12 hr, route oral; settings: plasma
Method in brief: (§2)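 Healthy male and female subjects given raltegravir 400 mg orally every 12 h for 4 days. A light meal was taken 2 h before the day 4 morning dose. Plasma sampled 0–12 h after that dose and assayed by HPLC-MS/MS (LLOQ 2 ng/ml). AUC0-12 by linear-up/log-down trapezoidal rule. Cmax, Tmax and nominal 12 h C12 read from the data.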

[3] = Cmin in healthy human at […], po administered as single dose after 12 hrs in presence of […], po rifampin; settings: in vivo, read-out: Cmin
Method in brief: (§3)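 Same subjects after a washout of at least 4 days, given rifampin 600 mg orally once daily for 15 days. On day 14, a single fasted oral 400 mg raltegravir dose was given with rifampin. Plasma sampled 0–48 h postdose and assayed by HPLC-MS/MS. AUC0-∞ by biexponential fit plus trapezoidal rule. Cmax, Tmax and nominal 12 h C12 read directly.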

[4] = Cmax in healthy human at […], po BID for 14 days in presence of […], po rifampin; parameters: route oral; settings: in vivo; method in brief: as §1
[5] = Terminal half life in healthy human at […], po administered as single dose in presence of […], po rifampin; settings: in vivo, read-out: beta t1/2 (converted)
Method in brief: (§4)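 Study 1: open-label two-period fixed-sequence design in healthy adults (nine completed). A single 400 mg oral dose was given fasted (8 h before, 4 h after), then after at least 4 days washout, 600 mg rifampin orally once daily for 15 days, with 400 mg raltegravir given on day 14. Plasma sampled 0–48 h; LC-MS/MS (LLOQ 2 ng/ml). Biexponential fit weighted 1/(predicted concentration)²; t1/2 = ln(2)/α or β.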

[6] = AUC (0 to infinity) in healthy human at […], po administered as single dose; parameters: time infinity, route oral; settings: plasma
Method in brief: (§5)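 Healthy male and female subjects (n=9), fasted 8 h before and 4 h after a single oral 400 mg raltegravir dose. Plasma sampled 0–48 h postdose and measured by liquid-liquid extraction then reverse-phase HPLC-MS/MS (LLOQ 2 ng/ml). AUC0-∞ from a biexponential fit plus linear/log trapezoidal rule. Cmax and Tmax read from the data. C12 taken at the nominal 12 h sample.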

[7] = Tmax in healthy human at […], po BID for 14 days in presence of […], po rifampin; settings: in vivo; method in brief: as §1
[8] = Primary phase half life in healthy human at […], po administered as single dose; parameters: route oral; settings: in vivo; method in brief: as §4
[9] = Tmax in healthy human at […], po administered as single dose in presence of […], po rifampin; settings: in vivo; method in brief: as §3
[10] = Terminal half life in healthy human at […], po administered as single dose; parameters: route oral; settings: in vivo, read-out: beta t1/2 (converted); method in brief: as §4
[11] = Primary phase half life in healthy human at […], po administered as single dose in presence of […], po rifampin; settings: in vivo; method in brief: as §4
[12] = AUC (0 to infinity) in healthy human at […], po administered as single dose in presence of […], po rifampin; parameters: route oral, time infinity; settings: plasma; method in brief: as §3
[13] = Cmin in healthy human at […], po administered as single dose after 12 hrs; parameters: route oral; settings: in vivo, read-out: Cmin; method in brief: as §5
[14] = Cmax in healthy human at […], po administered as single dose; parameters: route oral; settings: in vivo; method in brief: as §5
[15] = Cmin in healthy human at […], po BID for 4 days after 12 hrs; parameters: route oral; settings: in vivo, read-out: Cmin; method in brief: as §2
[16] = Cmin in healthy human at […], po BID for 14 days after 12 hrs in presence of […], po rifampin; settings: in vivo, read-out: Cmin; method in brief: as §1
[17] = Cmax in healthy human at […], po administered as single dose in presence of […], po rifampin; parameters: route oral; settings: in vivo; method in brief: as §3

AUC at 12 h [1]: 5.85 µM·h
AUC at 12 h [2]: 4.61 µM·h
concentration at 12 h [3]: 36.3 nM
Cmax [4]: 1950 nM
half-life [5]: 9.6 h
AUC(0-inf) [6]: 27.6 µM·h
Tmax [7]: 1.75 h
half-life [8]: 1.07 h
Tmax [9]: 3 h
half-life [10]: 8.5 h
half-life [11]: 0.93 h
AUC(0-inf) [12]: 16.5 µM·h
concentration at 12 h [13]: 92.1 nM
Cmax [14]: 8610 nM
concentration at 12 h [15]: 92.5 nM
concentration at 12 h [16]: 43.5 nM
Cmax [17]: 5340 nM
SMILES: Cc1nnc(C(=O)NC(C)(C)c2nc(C(=O)NCc3ccc(F)cc3)c(O)c(=O)n2C)o1 [RALTEGRAVIR]
